# Rows were chosen to be rich in hits. Some 4.2% of all compounds tested hit in one or more screens of this group.
# CHO parental Ca – signal in parental CHO cells, OX1R antagonist counter-screen | parental CHO-K1, ATP-induced calcium, Fluo-8 fluorescence | inhibition, % at 5.6 µM | 330,000 tested, 0.63% active | AID 463079;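 active = inhibition above that plate's mean sample inhibition plus 3 SD, cut at about 26% in these data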;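 also: 0% = ATP-challenged DMSO wells and 100% = DMSO wells without ATP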
#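 Assay system: parental CHO cells; Read-out basis: percent inhibition of ATP-evoked calcium rise, normalized to controls; Benchmarks: ATP and no-ATP DMSO wells; Compound dosing: single nominal dose of 5.6 µM per compound; Signal: Fluo-8 calcium dye fluorescence; Also added: ATP as calcium-mobilizing challenge; Repeats: singlicate.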
# OX1R antag-1 – antagonists of human orexin 1 receptor (OX1R); O43613; inhibition, % at 6.6 µM; 330,000 tested, 1.8% active; OX1R-expressing cells, FRET antagonist read-out; in the data active = inhibition mostly above about 38%, no sharp cut-off; inactive = mostly below about 40%;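 also: 0% = agonist challenge alone and 100% = reference antagonist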
# TAAR1 antag – antagonists of human TAAR1 | Q96RJ0 | CHO RD-HGA16 TAAR1, Fluo-8 calcium fluorescence, antagonist | inhibition, % at 3 µM | 360,000 tested, 1.5% active | AID 624466;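 active = inhibition above a per-plate cutoff, the mean inhibition of test compounds on that plate plus 3 SD, cut at about 49% in these data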;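 also: 0% = DMSO plus EC80 beta-PEA response and 100% = DMSO alone without agonist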
# Target sequence (Q96RJ0 whole entry, looked up): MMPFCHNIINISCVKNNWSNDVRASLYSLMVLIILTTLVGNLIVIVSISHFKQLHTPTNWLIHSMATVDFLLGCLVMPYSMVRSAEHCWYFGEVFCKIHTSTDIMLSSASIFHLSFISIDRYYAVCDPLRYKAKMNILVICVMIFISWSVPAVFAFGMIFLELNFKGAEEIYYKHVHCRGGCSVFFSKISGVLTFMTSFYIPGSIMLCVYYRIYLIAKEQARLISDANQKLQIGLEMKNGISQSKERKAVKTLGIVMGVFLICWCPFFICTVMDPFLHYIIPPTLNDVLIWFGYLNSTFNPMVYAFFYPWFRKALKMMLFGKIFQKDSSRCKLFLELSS
#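 Test system – hTAAR1-expressing CHO RD-HGA16 cells, Gα16-coupled · Also added – β-PEA at EC80 concentration, post-compound challenge · Compound – 3 µM, single point · Incubation – dye loading 75 min at 37 °C, then 30 min room temperature · Measured by – Fluo-8 intracellular calcium dye fluorescence, real-time kinetic reads · Benchmarks – vehicle and agonist controls · Replicates – singlicate, one well per test compound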
# GalR3 antag – blocks the human galanin receptor 3; O60755; inhibition, % at 3 µM; HEK293 GalR3-CNG cAMP membrane potential fluorescence; galR3 body fused to GalR1 C-terminus; 360,000 tested, 0.44% active;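 active = inhibition above the screen-wide average plus 3 SD, cut at about 13% in these data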;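 also: forskolin and galanin both at EC90 stimulate the cells; cAMP rise reported by CNG channel membrane potential dye signal; 0% = forskolin plus galanin with DMSO and 100% = forskolin alone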
# OX1R antag-2 – blocks the human orexin 1 receptor; O43613; CHO/OX1R cells, Fluo-8 calcium fluorescence, orexin A; inhibition, % at 5 µM; 330,000 tested, 0.43% active; AID 434989;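 active = inhibition above its plate's threshold, mean inhibition of all tested compounds on the plate plus 3 SD, cut at about 37% in these data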;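 also: 0% = orexin A challenge wells and 100% = SB-334867-A antagonist wells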
# TAAR1 ag – agonists of human TAAR1. CHO RD-HGA16 TAAR1, Fluo-8 calcium fluorescence; vehicle wells 0%, saturating PEA agonist 100%. activation, % at 3 µM. 360,000 tested, 0.99% active. AID 624467;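 active = activation above the mean activation of all test compounds in the run plus 3 SD, cut at about 38% in these data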
#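 Signal – calcium-sensitive Fluo-8 signal, excitation 470-495, emission 515-575 nm · System – RD-HGA16 (CHO) cells co-expressing Gα16 and hTAAR1 · Incubation – 17-24 h seeding, 75 min 37 °C dye, 30 min RT · Compound dosing – 3 µM single concentration · Repeats – no replicates (n 1)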
# OX1R HTRF conf – confirmation of human orexin 1 receptor antagonists, HTRF format | 1,800 tested, 49% active | AID 492964 | shares compounds with OX1R antag-1 | OX1R-expressing cells, HTRF antagonist assay | inhibition, % at 6.6 µM; in the data active = inhibition above about 55%;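 also: CHO cells expressing OX1R stimulated with orexin A at about EC80; 0% = agonist challenge alone and 100% = reference antagonist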
# CHO-K1 HTRF cnt – signal in parental CHO-K1 cells, OX1R antagonist counter-screen; shares compounds with OX1R antag-1; HTRF counterscreen; inhibition, % at 6.6 µM; 1,800 tested, 48% active; in the data active = inhibition above about 17%;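 also: 0% = agonist challenge with vehicle and 100% = vehicle alone without agonist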
# Active calls of the source: *; x = no result shown.
SMILES,CHO parental Ca,OX1R antag-1,TAAR1 antag,GalR3 antag,OX1R antag-2,TAAR1 ag,OX1R HTRF conf,CHO-K1 HTRF cnt
Cc1nnc(NC(=O)c2ccc(S(=O)(=O)N3CCCCC3C)cc2)o1 (configuration not stated),-11,6,-22,4,4,2,x,x
O=C(NCCN1CCOCC1)c1ccc([N+](=O)[O-])cc1[N+](=O)[O-],-10,179*,11,-2,-13,7,73*,81*
Cc1cccc(C)c1NC1=NC2(CCCCC2)N=C(N)N1,0,11,-11,-2,12,4,x,x
O=C(O)c1cccc(Nc2ccc3nonc3c2[N+](=O)[O-])c1,2,92*,-12,2,-3,0,58*,97*
NS(=O)(=O)c1ccc(Nc2ccc3nonc3c2[N+](=O)[O-])cc1,-6,90*,-9,-4,-12,1,63*,110*
COc1cccc(N=Nc2c(=O)[nH]n3c(=O)cc(C)[nH]c23)c1,4,107*,-24,-1,-2,-2,41,48*
Cc1cccc(Cc2nnc(CCC(=O)N(C)Cc3ccncc3C)o2)c1,-13,12,-4,-3,-17,5,x,x
CCOC(=O)c1cc(S(=O)(=O)NCc2ccc3c(c2)OCO3)cn1C,-2,21,-22,-8,-11,0,x,x
CC(C)(C)C(=O)N1CCN(c2ccc(NC(=O)c3ccc([N+](=O)[O-])o3)cc2)CC1,-1,78*,8,-4,-12,10,30,-12
COCCN(C(=O)CC1CCCC1)c1c(N)n(CC(C)C)c(=O)[nH]c1=O,-12,4,-12,-6,-12,1,x,x
N#Cc1c(N2CCCCC2)nc(N)c2c(N)nc3c(c12)CC(CCl)O3 (configuration not stated),-4,7,-7,-6,-12,-1,x,x
CC(=O)N1CCN(c2ccc(C(N)=O)cc2[N+](=O)[O-])CC1,-2,81*,-5,0,8,1,27,30*
CC1CC(OC(=O)C(O)c2ccccc2)CC(C)(C)N1C (configuration not stated),-9,8,-8,x,0,1,x,x
COc1ccc(-n2nc3c(=O)[nH][nH]c3cc2=O)cc1,-7,45,-17,-1,-6,9,x,x
CCOc1ccc(CCNC(=O)COC(=O)c2n[nH]c3ccccc23)cc1OCC,x,x,4,-2,x,2,x,x
CCc1ccc(Nc2cc(C)nc3nc(C)nn23)cc1,-18,13,-48,1,9,0,x,x
CNc1ccc(/C=C(\CCC(=O)O)c2nc3ccccc3s2)cc1[N+](=O)[O-],15,87*,-2,-2,-5,1,24,12
COc1ccc(-n2nc([N+](=O)[O-])c(=NCCCN3CCCC3=O)n2O)cc1,-5,154*,-2,-5,0,1,51,88*
COC(=O)c1ccc(N)cc1O,-4,9,-9,1,12,9,x,x
COCC(=O)Nc1cc(C(=O)NCCc2ccccc2)ccc1Cl,-11,12,6,-1,-5,2,x,x
Cc1cc(N(C)C)ccc1N=Nc1ccc2ncccc2c1,-32,83*,-10,-2,-3,-1,75*,10
O=C(COC(=O)c1ccccc1Br)NCCC1=CCCCC1,-13,5,-4,1,-21,6,x,x
COC(=O)c1nc(C(=O)OC)c(C(=O)OC)nc1C(=O)OC,-12,102*,1,5,-10,6,49,22*
CC(C)(C)N1C(=O)c2ccccc2NC(=O)N1Cc1ccccc1,-1,12,-11,-6,-10,7,x,x
O=C(NC1CCCCC1)C1CC(=O)N(c2cccc([N+](=O)[O-])c2)C1 (configuration not stated),10,88*,-5,-1,1,6,35,7

# High-throughput results: PubChem BioAssay, The Scripps Research Institute Molecular Screening Center
